From ChEMBL document CHEMBL1133678, “Synthesis of new indeno[1,2-c]isoquinolines: cytotoxic non-camptothecin topoisomerase I inhibitors” (2000)

How the values were obtained:
Type in all cases: functional
[1] = test system: UACC-62; test: Antiproliferative activity was determined for 50% growth inhibition against human melanoma UACC-62 cell line
Outline: (§1)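 Human cancer cell lines from the roughly 55-line panel. GI50 is the concentration giving 50% growth inhibition. The test range was 10^-4 to 10^-8 M. Values outside the range were set to the minimum (10^-8 M) or the maximum (10^-4 M).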

[2] = test system: DU-145; test: Antiproliferative activity was determined for 50% growth inhibition against human Prostate DU-145 cell line; outline: as §1
[3] = test system: Panel (Carcinoma cell lines); test: Mean graph midpoint for growth inhibition of all human cancer cell lines; set-up: unit: µM
Outline: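 Mean graph midpoint across all cell lines successfully tested in the roughly 55-line human cancer panel. Each line's GI50 is the 50% growth-inhibition concentration, tested over 10^-4 to 10^-8 M. Out-of-range values were set to 10^-8 M or 10^-4 M before averaging.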

[4] = test system: OVCAR-3; test: Antiproliferative activity was determined for 50% growth inhibition against human ovarian OVCAR-3 cell line; outline: as §1
[5] = test system: HOP-62; test: Antiproliferative activity was determined for 50% growth inhibition against human lung HOP-62 cell line; outline: as §1
[6] = test system: MDA-MB-435; test: Antiproliferative activity was determined for 50% growth inhibition against human breast MDA-MB-435 cell line; outline: as §1
[7] = test system: SN12C; test: Antiproliferative activity was determined for 50% growth inhibition against human renal SN12C cell line; outline: as §1
[8] = test system: HCT-116; test: Antiproliferative activity was determined for 50% growth inhibition against human colon HCT116 cell line; outline: as §1
[9] = test system: SF-539; test: Antiproliferative activity was determined for 50% growth inhibition against human CNS SF-539 cell line; outline: as §1

GI50 ([2]; Homo sapiens, DU-145) | GI50 ([4]; Homo sapiens, OVCAR-3) | GI50 ([6]; Homo sapiens, MDA-MB-435) | GI50 ([8]; Homo sapiens, HCT-116) | GI50 [2] | GI50 [4] | GI50 [6] | GI50 [8] | SMILES | GI50 ([1]; Homo sapiens, UACC-62) | MGM [3] | GI50 ([5]; Homo sapiens, HOP-62) | GI50 ([7]; Homo sapiens, SN12C) | GI50 ([9]; Homo sapiens, SF-539) | GI50 [5] | GI50 [7] | GI50 [9] | GI50 [1]
40200 nM | 30.2 µM | 29100 nM | 24.3 µM |  |  |  |  | O=C1c2ccccc2-c2c1c1ccccc1c(=O)n2O | 21500 nM | 29.5 | 56600 nM | 35.7 µM | 15300 nM |  |  |  | 
16800 nM | > 100 µM | 80500 nM | 72.6 µM |  |  |  |  | COc1cc2c3c(n(CCCCl)c(=O)c2cc1OC)-c1cc2c(cc1C3=O)OCO2 | 68600 nM | 47.9 | 40400 nM | 24 µM | 40700 nM |  |  |  | 
3200 nM | 62.1 µM | 16600 nM | 12 µM |  |  |  |  | COc1cc2c3c(n(CCCBr)c(=O)c2cc1OC)-c1cc2c(cc1C3=O)OCO2 | 5020 nM | 13.7 | 6220 nM | 5.83 µM | 4330 nM |  |  |  | 
280 nM | 0.27 µM | 420 nM | 0.18 µM |  |  |  |  | COc1cc2c3c(n(CCCNCCO)c(=O)c2cc1OC)-c1ccc2ccccc2c1C3=O | 160 nM | 0.19 | 170 nM | 0.15 µM | 220 nM |  |  |  | 
1920 nM | 60.1 µM | 11700 nM | 3.53 µM |  |  |  |  | COc1cc2c(cc1OC)-c1c(c3cc(OC)c(OC)cc3c(=O)n1CCCBr)C2=O | 1910 nM | 6.91 | 1870 nM | 3.15 µM | 2580 nM |  |  |  | 
 |  |  |  | 230 nM | 3.8 µM | 2420 nM | 0.71 µM | COc1cc2c(cc1OC)-c1c(c3cc(OC)c(OC)cc3c(=O)n1CCCNCCCO)C2=O.Cl |  | 1.14 |  |  |  | 320 nM | 0.23 µM | 420 nM | 1870 nM
> 100000 nM | > 100 µM | > 100000 nM | > 100 µM |  |  |  |  | CCn1c2c(c3cc(OC)c(OC)cc3c1=O)Cc1cc3c(cc1-2)OCO3 | > 100000 nM | 85.1 | > 100000 nM | > 100 µM | > 100000 nM |  |  |  | 
> 100000 nM | > 100 µM | > 100000 nM | > 100 µM |  |  |  |  | COc1cc2c(cc1OC)-c1c(c3ccccc3c(=O)n1CCCCl)C2=O | > 100000 nM | 76.1 | > 100000 nM | > 100 µM | > 100000 nM |  |  |  | 
37000 nM |  | 96000 nM | 35 µM |  |  |  |  | COc1cc2c3c(n(C)c(=O)c2cc1OC)-c1cc2c(cc1C3=O)OCO2 | 4200 nM | 20 | 1300 nM | 68 µM | 41000 nM |  |  |  | 
 |  |  |  | 100 nM | 3.52 µM | 2360 nM | 0.71 µM | COc1cc2c(cc1OC)-c1c(c3cc(OC)c(OC)cc3c(=O)n1CCCNCCCCO)C2=O |  | 0.85 |  |  |  | 140 nM | 0.11 µM | 60 nM | 1670 nM
16400 nM | 74.2 µM | 76700 nM | 4.95 µM |  |  |  |  | O=C1c2ccccc2-c2c1c1ccccc1c(=O)n2CCO | 18200 nM | 14.5 | 5620 nM | 16.4 µM | 12200 nM |  |  |  | 
16700 nM | 15 µM | 19900 nM | 12.5 µM |  |  |  |  | O=C1c2cc3c(cc2-c2c1c1ccccc1c(=O)n2CCCNCCCO)OCO3 | > 100000 nM | 15.5 | 7170 nM | 14.2 µM | 16200 nM |  |  |  | 
 | 1.9 µM |  | 0.46 µM | 100 nM |  | 1090 nM |  | COc1cc2c(cc1OC)-c1c(c3cc(OC)c(OC)cc3c(=O)n1CCCNCCCO)C2=O | 1510 nM | 0.55 |  | 0.15 µM |  | 70 nM |  | 80 nM | 
40 nM | 0.31 µM | 1210 nM | 0.13 µM |  |  |  |  | COc1cc2c3c(n(CCCN)c(=O)c2cc1OC)-c1cc2c(cc1C3=O)OCO2.Cl | 250 nM | 0.16 | 60 nM | 0.31 µM | 260 nM |  |  |  | 
5370 nM | 91.9 µM | 92400 nM | 13.2 µM |  |  |  |  | CCCCn1c2c(c3cc(OC)c(OC)cc3c1=O)Cc1cc3c(cc1-2)OCO3 | 6510 nM | 21.3 | 12000 nM | 21.7 µM | 3400 nM |  |  |  | 

More lines, now with the values behind:

SMILES | GI50 ([2]; Homo sapiens, DU-145) | GI50 ([4]; Homo sapiens, OVCAR-3) | GI50 ([6]; Homo sapiens, MDA-MB-435) | GI50 ([8]; Homo sapiens, HCT-116) | GI50 [2] | GI50 [4] | GI50 [6] | GI50 [8] | GI50 ([1]; Homo sapiens, UACC-62) | MGM [3] | GI50 ([5]; Homo sapiens, HOP-62) | GI50 ([7]; Homo sapiens, SN12C) | GI50 ([9]; Homo sapiens, SF-539) | GI50 [5] | GI50 [7] | GI50 [9] | GI50 [1]
O=C1c2ccccc2-c2c1c1ccccc1c(=O)n2CCCBr | 13000 nM | 23.5 µM | 21500 nM | 4.47 µM |  |  |  |  | 10100 nM | 13.3 | 4590 nM | 7 µM | 4610 nM |  |  |  | 
COc1cc2c3c(n(CCCN=[N+]=[N-])c(=O)c2cc1OC)-c1cc2c(cc1C3=O)OCO2 | 3190 nM | 76.2 µM | > 100000 nM | 7.4 µM |  |  |  |  |  | 11.8 | 3580 nM | 4.53 µM | 3000 nM |  |  |  | 
COc1cc2c(cc1OC)-c1c(c3cc(OC)c(OC)cc3c(=O)n1CCCNCCO)C2=O |  |  | 1250 nM | 0.31 µM | 20 nM | 11.2 µM |  |  | 380 nM | 0.51 |  |  |  | 50 nM | 0.05 µM | 10 nM | 
COc1cc2c(cc1OC)-c1c(c3ccccc3c(=O)n1CCCN)C2=O.Cl | 890 nM | 0.85 µM | 1050 nM | 0.35 µM |  |  |  |  | 1270 nM | 0.62 | 190 nM | 0.43 µM | 2930 nM |  |  |  | 
COc1cc2c(cc1OC)-c1c(c3cc(OC)c(OC)cc3c(=O)n1CCCNCCCCO)C2=O.Cl |  | 5.49 µM | 2090 nM | 0.81 µM | 210 nM |  |  |  | 1760 nM | 1.47 | 260 nM |  |  |  | 0.28 µM | 590 nM | 
COc1cc2c(cc1OC)-c1c(c3cc(OC)c(OC)cc3c(=O)n1CCCNCCO)C2=O.Cl |  |  |  |  | 70 nM | 2.28 µM | 1430 nM | 0.39 µM |  | 0.68 |  |  |  | 150 nM | 0.11 µM | 160 nM | 730 nM
CC[C@@]1(O)C(=O)OCc2c1cc1n(c2=O)Cc2cc3ccccc3nc2-1 [CAMPTOTHECIN] | 10 nM |  | 40 nM | 0.03 µM |  |  |  |  | 10 nM |  | 10 nM | 0.02 µM | 10 nM |  |  |  | 
COc1cc2c3c(n(C)c(=O)c2cc1OC)-c1cc2c(cc1C3)OCO2 | 42500 nM | > 100 µM | > 100000 nM | 42.9 µM |  |  |  |  | 50000 nM | 43.7 | 11800 nM | 43.6 µM | 61200 nM |  |  |  | 
COc1cc2c3c(n(CCCNCCCO)c(=O)c2cc1OC)-c1cc2c(cc1C3=O)OCO2 | 10 nM | 1.19 µM | 470 nM | 0.04 µM |  |  |  |  | 10 nM | 0.2 | 30 nM | 0.01 µM | 10 nM |  |  |  | 
O=C1c2ccccc2-c2c1c1ccccc1c(=O)n2CCCO | 9560 nM | 28.8 µM | 39700 nM | 3.64 µM |  |  |  |  | 16200 nM | 10.3 | 4890 nM | 6.49 µM | 52500 nM |  |  |  | 
COc1cc2c3c(n(CCCN)c(=O)c2cc1OC)-c1ccc2ccccc2c1C3=O.Cl | 1640 nM | 3.73 µM | 2140 nM | 1.73 µM |  |  |  |  | 17500 nM | 3.72 | 1890 nM | 6.54 µM | 1530 nM |  |  |  | 
COc1cc2c3c(n(CCCNCCO)c(=O)c2cc1OC)-c1cc2c(cc1C3=O)OCO2 [LMP-744] | 20 nM |  |  |  |  | 1.5 µM | 680 nM |  |  | 0.21 |  |  |  |  |  | 90 nM | 
O=C1c2cc3c(cc2-c2c1c1ccccc1c(=O)n2CCCCl)OCO3 | 12700 nM | 66.3 µM | > 100000 nM | 74 µM |  |  |  |  | 53800 nM | 35.1 | 13100 nM | > 100 µM | > 100000 nM |  |  |  | 
COc1cc2c(cc1OC)-c1c(c3ccccc3c(=O)n1CCCNCCO)C2=O.Cl | 440 nM | 3.64 µM | 970 nM | 0.34 µM |  |  |  |  | 630 nM | 0.95 | 620 nM | 2.07 µM | 450 nM |  |  |  | 
